ChEMBL document CHEMBL5136958, “The development of HEC-866 and its analogues for the treatment of idiopathic pulmonary fibrosis” (RSC Med Chem, 2021)
Calls of active or inactive are those of the source. The calls are words filed in the database; no cut-off is given here.

Key:
[1] = AUC(infinity) in Sprague-Dawley rat model of bleomycin-induced pulmonary fibrosis at 2 mg/kg, iv by LC-MS/MS analysis; assay type: ADME, organism-based; parameters: time infinity, dose 2 mg/kg, route iv; settings: in vivo
In short: (§1)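 Male Sprague-Dawley rats with induced pulmonary fibrosis; single i.v. (2.0 mg kg⁻¹) or p.o. (5.0 mg kg⁻¹) administration. Plasma samples stored at −70 °C; the supernatant was analysed by LC-MS/MS for PK parameters.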

[2] = AUClast in Sprague-Dawley rat model of bleomycin-induced pulmonary fibrosis at 5 mg/kg, po by LC-MS/MS analysis; assay type: ADME, organism-based; parameters: time 0 - last, dose 5 mg/kg, route po; settings: in vivo; in short: as §1
[3] = Half life in Sprague-Dawley rat model of bleomycin-induced pulmonary fibrosis at 5 mg/kg, po by LC-MS/MS analysis; assay type: ADME, organism-based; settings: in vivo; in short: as §1
[4] = AUClast in Sprague-Dawley rat model of bleomycin-induced pulmonary fibrosis at 2 mg/kg, iv by LC-MS/MS analysis; assay type: ADME, organism-based; parameters: time 0 - last, dose 2 mg/kg, route iv; settings: in vivo; in short: as §1
[5] = Clearance in Sprague-Dawley rat model of bleomycin-induced pulmonary fibrosis at 2 mg/kg, iv by LC-MS/MS analysis; assay type: ADME, organism-based; settings: in vivo; in short: as §1
[6] = Half life in Sprague-Dawley rat model of bleomycin-induced pulmonary fibrosis at 2 mg/kg, iv by LC-MS/MS analysis; assay type: ADME, organism-based; settings: in vivo; in short: as §1
HFL1 [7] = assay: Antiproliferative activity against human HFL1 cells assessed as reduction in cell proliferation measured after 24 hrs by CCK-8 assay; assay type: functional, cell-based; settings: HFL1, 24 h
In short: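 Human fetal lung fibroblasts (HFL-1); growth inhibition quantified with CCK-8; IC50 averaged from 3 experiments, each in duplicate.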

[8] = AUC(infinity) in Sprague-Dawley rat model of bleomycin-induced pulmonary fibrosis at 5 mg/kg, po by LC-MS/MS analysis; assay type: ADME, organism-based; parameters: time infinity, dose 5 mg/kg, route po; settings: in vivo; in short: as §1
[9] = AUClast in Sprague-Dawley rat model of bleomycin-induced pulmonary fibrosis at 1 mg/kg, iv by LC-MS/MS analysis; assay type: ADME, organism-based; parameters: time 0 - last, dose 1 mg/kg, route iv; settings: in vivo
[10] = Half life in Sprague-Dawley rat model of bleomycin-induced pulmonary fibrosis at 1 mg/kg, iv by LC-MS/MS analysis; assay type: ADME, organism-based; settings: in vivo
[11] = AUC(infinity) in Sprague-Dawley rat model of bleomycin-induced pulmonary fibrosis at 1 mg/kg, iv by LC-MS/MS analysis; assay type: ADME, organism-based; parameters: time infinity, dose 1 mg/kg, route iv; settings: in vivo
[12] = Oral bioavailability in Sprague-Dawley rat model of bleomycin-induced pulmonary fibrosis at 5 mg/kg by LC-MS/MS analysis; assay type: ADME, organism-based; settings: in vivo
In short: (§2)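 Male Sprague-Dawley rats with induced pulmonary fibrosis were dosed 2.0 mg kg⁻¹ i.v. or 5.0 mg kg⁻¹ p.o. Plasma was stored at -70 °C, and the supernatant was analysed by LC-MS/MS.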

[13] = Cmax in Sprague-Dawley rat model of bleomycin-induced pulmonary fibrosis at 5 mg/kg, po by LC-MS/MS analysis; assay type: ADME, organism-based; parameters: dose 5 mg/kg, route po; settings: in vivo; in short: as §1
[14] = Tmax in Sprague-Dawley rat model of bleomycin-induced pulmonary fibrosis at 5 mg/kg, po by LC-MS/MS analysis; assay type: ADME, organism-based; settings: in vivo; in short: as §2
[15] = Clearance in Sprague-Dawley rat model of bleomycin-induced pulmonary fibrosis at 1 mg/kg, iv by LC-MS/MS analysis; assay type: ADME, organism-based; settings: in vivo
[16] = Cmax in Sprague-Dawley rat model of bleomycin-induced pulmonary fibrosis at 10 mg/kg, po by LC-MS/MS analysis; assay type: ADME, organism-based; parameters: dose 10 mg/kg, route po; settings: in vivo
[17] = Half life in Sprague-Dawley rat model of bleomycin-induced pulmonary fibrosis at 10 mg/kg, po by LC-MS/MS analysis; assay type: ADME, organism-based; settings: in vivo
HFL1 [18] = assay: Antifibrotic activity in TGF-beta1-induced HFL1 cell injury assessed as alpha-SMA expression at 3 mM measured after 48 hrs by Western blot analysis (reference value: 100%); assay type: functional, Homo sapiens
In short: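 HFL-1 cells stimulated with TGF-β1; α-SMA protein detected by Western blot with anti-α-SMA antibody, normalised to tubulin; mean of n = 3.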

[19] = AUClast in Sprague-Dawley rat model of bleomycin-induced pulmonary fibrosis at 10 mg/kg, po by LC-MS/MS analysis; assay type: ADME, organism-based; parameters: time 0 - last, dose 10 mg/kg, route po; settings: in vivo
HFL1 [20] = assay: Antifibrotic activity in TGF-beta1-induced HFL1 cell injury assessed as down regulation of collagen 3 mRNA expression at 3 mM measured after 24 hrs by RT-PCR analysis; assay type: functional, cell-based; settings: Homo sapiens
In short: (§3)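 TGF-β1-induced HFL-1 cells treated 24 h (test range 0.625–10 μM; comparator 3 mM); collagen 1 and collagen 3 mRNA measured by RT-PCR; mean of n = 3.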

[21] = Tmax in Sprague-Dawley rat model of bleomycin-induced pulmonary fibrosis at 10 mg/kg, po by LC-MS/MS analysis; assay type: ADME, organism-based; settings: in vivo
[22] = Cmax in Sprague-Dawley rat model of bleomycin-induced pulmonary fibrosis at 2 mg/kg, iv by LC-MS/MS analysis; assay type: ADME, organism-based; parameters: dose 2 mg/kg, route iv; settings: in vivo; in short: as §1
[23] = Oral bioavailability in Sprague-Dawley rat model of bleomycin-induced pulmonary fibrosis at 10 mg/kg by LC-MS/MS analysis; assay type: ADME, organism-based; settings: in vivo
HFL1 [24] = assay: Antifibrotic activity in TGF-beta1-induced HFL1 cell injury assessed as down regulation of collagen 1 mRNA expression at 3 mM measured after 24 hrs by RT-PCR analysis; assay type: functional, cell-based; settings: Homo sapiens; in short: as §3
[25] = AUC(infinity) in Sprague-Dawley rat model of bleomycin-induced pulmonary fibrosis at 10 mg/kg, po by LC-MS/MS analysis; assay type: ADME, organism-based; parameters: time infinity, dose 10 mg/kg, route po; settings: in vivo
Rattus norvegicus = assay: Antifibrotic activity against bleomycin-induced pulmonary fibrosis in Sprague-Dawley rat assessed as reduction in lung histopathological changes at 100 mg/kg, po administered daily for 1 to 14 days starting from post bleomycin stimulation by H and E staining based assay; assay type: functional, organism-based; settings: time 1-14 day
In short: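 Bleomycin-induced lung fibrosis in SD rats; oral dosing daily from day 1 for 14 days; saline for sham and bleomycin groups; comparator 100 mg kg⁻¹ d, test doses 2 and 6 mg kg⁻¹ d; lung pathology assessed by HE histology.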

SMILES: Cc1cc(=O)n(-c2ccc(N3CCC(Cc4cc(F)c(F)c(F)c4)CC3)c(Cl)c2)c(C)n1
- AUC(0-inf) [1]: 2400 ng·h/mL
- AUC(0-t) [2]: 5690 ng·h/mL
- half-life [3]: 505 min
- AUC(0-t) [4]: 2190 ng·h/mL
- clearance [5]: 13.8 mL/min/kg
- half-life [6]: 492 min
- IC50 (HFL1 [7]): 60 µM
- AUC(0-inf) [8]: 6360 ng·h/mL

SMILES: Cc1cc(=O)n(-c2ccc(N3CCC(Cc4ccc(F)cc4)CC3)c(F)c2)c(C)n1
- IC50 (HFL1 [7]): 110 µM

SMILES: Cc1cc(=O)n(-c2ccc(N3CCC(Cc4cccc(F)c4)CC3)c(Cl)c2)c(C)n1
- IC50 (HFL1 [7]): 60 µM

SMILES: Cc1cc(=O)n(-c2ccc(N3CCC(Cc4cccc5cccnc45)CC3)c(Cl)c2)c(C)n1
- IC50 (HFL1 [7]): 120 µM

SMILES: Cc1cc(=O)n(-c2ccc(N3CCC(Cc4cccc(F)c4)CC3)cn2)c(C)n1
- IC50 (HFL1 [7]): 130 µM

SMILES: C=CCc1ccccc1OC1CCN(c2ccc(-n3c(C)nc(C)cc3=O)cc2Cl)CC1
- IC50 (HFL1 [7]): 70 µM

SMILES: Cc1cc(=O)n(-c2cnc(N3CCC(Cc4cccc(F)c4)CC3)c(Cl)c2)c(C)n1
- IC50 (HFL1 [7]): 60 µM

SMILES: Cc1cc(=O)n(-c2ccc(N3CCC(COc4cccc(F)c4)CC3)c(Cl)c2)c(C)n1
- AUC(0-inf) [1]: 3260 ng·h/mL
- AUC(0-t) [2]: 1550 ng·h/mL
- half-life [3]: 316 min
- AUC(0-t) [4]: 1450 ng·h/mL
- clearance [5]: 10.8 mL/min/kg
- half-life [6]: 404 min
- IC50 (HFL1 [7]): 50 µM
- AUC(0-inf) [8]: 3410 ng·h/mL

SMILES: Cc1cc(=O)n(-c2cnc(N3CCC(Oc4cccc(F)c4)CC3)c(Cl)c2)c(C)n1
- IC50 (HFL1 [7]): 70 µM

SMILES: Cc1cc(=O)n(-c2ccc(N3CCC(Cc4cccc(C(F)(F)F)c4)CC3)c(Cl)c2)c(C)n1
- AUC(0-inf) [1]: 3220 ng·h/mL
- AUC(0-t) [2]: 5180 ng·h/mL
- half-life [3]: 710 min
- AUC(0-t) [4]: 2460 ng·h/mL
- clearance [5]: 10.3 mL/min/kg
- half-life [6]: 812 min
- IC50 (HFL1 [7]): 60 µM
- AUC(0-inf) [8]: 7080 ng·h/mL

SMILES: Cc1cc(=O)n(-c2ccc(N3CCC(Cc4cccc(F)c4)CC3)nc2)c(C)n1
- IC50 (HFL1 [7]): 130 µM

SMILES: Cc1cc(=O)n(-c2ccc(N3CCC(Cc4ccccc4Cl)CC3)c(Cl)c2)c(C)n1
- IC50 (HFL1 [7]): 70 µM

SMILES: Cc1cc(=O)n(-c2ccc(N3CCC(Cc4cccc5ccccc45)CC3)c(F)c2)c(C)n1
- AUC(0-inf) [1]: 1130 ng·h/mL
- AUC(0-t) [2]: 1560 ng·h/mL
- half-life [3]: 313 min
- AUC(0-t) [4]: 1110 ng·h/mL
- clearance [5]: 29.8 mL/min/kg
- half-life [6]: 316 min
- IC50 (HFL1 [7]): 60 µM
- AUC(0-inf) [8]: 1600 ng·h/mL

SMILES: Cc1cc(=O)n(-c2ccc(N3CCC(Oc4cccc(F)c4)CC3)c(F)c2)c(C)n1
- IC50 (HFL1 [7]): 110 µM

SMILES: Cc1cc(=O)n(-c2ccc(N3CCC(Cc4cccc(Cl)c4)CC3)c(Cl)c2)c(C)n1
- AUC(0-inf) [1]: 1060 ng·h/mL
- AUC(0-t) [2]: 1750 ng·h/mL
- half-life [3]: 576 min
- AUC(0-t) [4]: 898 ng·h/mL
- clearance [5]: 15.8 mL/min/kg
- half-life [6]: 652 min
- IC50 (HFL1 [7]): 50 µM
- AUC(0-inf) [8]: 2030 ng·h/mL

SMILES: Cc1cc(=O)n(-c2ccc(N3CCC(Cc4ccccc4-c4ccccc4)CC3)c(Cl)c2)c(C)n1
- IC50 (HFL1 [7]): 70 µM

SMILES: Cc1cc(=O)n(-c2ccc(N3CCOCC3)c(F)c2)c(C)n1
- AUC(0-t) [9]: 7130 ng·h/mL
- half-life [10]: 258 min
- AUC(0-inf) [11]: 7290 ng·h/mL
- bioavailability [12]: 92%
- AUC(0-t) [2]: 32600 ng·h/mL
- half-life [3]: 258 min
- Cmax [13]: 4720 ng/mL
- Tmax [14]: 30 min
- clearance [15]: 1.67 mL/min/kg
- IC50 (HFL1 [7]): 6540 µM
- AUC(0-inf) [8]: 33500 ng·h/mL

SMILES: Cc1cc(=O)n(-c2ccc(N3CCC(Cc4ccc5ccccc5c4)CC3)c(Cl)c2)c(C)n1
- IC50 (HFL1 [7]): 90 µM

SMILES: Cc1cc(=O)n(-c2ccc(N3CCC(Nc4cccc(C(F)(F)F)c4)CC3)c(Cl)c2)c(C)n1
- IC50 (HFL1 [7]): 60 µM

SMILES: Cc1cccc(CC2CCN(c3ccc(-n4c(C)nc(C)cc4=O)cc3F)CC2)c1
- IC50 (HFL1 [7]): 100 µM

SMILES: Cc1ccc(=O)n(-c2ccccc2)c1 [PIRFENIDONE]
- Cmax [16]: 5070 ng/mL
- AUC(0-inf) [1]: 650 ng·h/mL
- half-life [17]: 24 min
- AUC(0-t) [4]: 649 ng·h/mL
- Activity (HFL1 [18]): 83.71%
- AUC(0-t) [19]: 3460 ng·h/mL
- Activity (HFL1 [20]): Active
- clearance [5]: 53.3 mL/min/kg
- Tmax [21]: 18 min
- Cmax [22]: 1010 ng/mL
- bioavailability [23]: 107%
- Activity (HFL1 [24]): Active
- half-life [6]: 24 min
- AUC(0-inf) [25]: 3460 ng·h/mL
- IC50 (HFL1 [7]): 9150 µM
- Activity (Rattus norvegicus): Active
